From PubChem
ABHD5 PLIN5 PPI: ABHD5-PLIN5 interaction inhibitors, primary screen, cell lysate, split luciferase complementation, luminescence. Split G. princeps luciferase complementation, 4 h. inhibition, % at 4 µM. 360,000 tested, 0.78% active;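 active = inhibition above the mean inhibition across every tested compound plus 3 SD, cut at about 22% in these data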;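 note: 0% = DMSO only wells and the 100% control is not disclosed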
MC4R barr agon: MC4R agonists recruiting beta-arrestin, primary screen, cell-based, luminescence, agonist arm of biased-ligand search; U2OS MC4R beta-arrestin complementation; percent of melanotan II response, DMSO zero; activation, % at 8.9 µM; 360,000 tested, 0.98% active; AID 540308, 2011;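 active = activation above a per-plate cutoff, the mean activation of sample wells on that plate plus 3 SD, cut at about 8% in these data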
Target sequence (P32245 whole entry, looked up): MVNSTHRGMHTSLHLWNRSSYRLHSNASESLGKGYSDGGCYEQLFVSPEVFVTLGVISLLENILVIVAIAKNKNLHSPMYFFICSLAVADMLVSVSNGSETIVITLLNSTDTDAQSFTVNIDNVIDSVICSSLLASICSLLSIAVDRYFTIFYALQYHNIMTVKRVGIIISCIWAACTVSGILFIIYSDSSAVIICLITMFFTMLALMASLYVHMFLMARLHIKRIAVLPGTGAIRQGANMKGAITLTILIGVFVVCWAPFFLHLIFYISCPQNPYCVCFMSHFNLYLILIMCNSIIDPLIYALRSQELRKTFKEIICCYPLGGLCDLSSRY
MC4R antagonist: MC4R antagonists of cAMP signaling, primary screen, cell-based, TR-FRET, antagonist arm of biased-ligand search. Melanocortin receptor 4 (Homo sapiens), P32245. MC4R-expressing cells, MTII-stimulated cAMP, LANCE TR-FRET. inhibition, % at 6.5 µM. 360,000 tested, 0.48% active. AID 540295, 2011;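 active = inhibition above its plate's cutoff, the mean of tested wells on that plate plus 3 SD, cut at about 29% in these data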;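 note: 0% = Melanotan II alone and 100% = Melanotan II plus saturating MCL0020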
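Material: human MC4R-expressing U2OS cells. Probe or stimulus: Melanotan II challenge. Dosing: 6.5 µM single dose. Times: 30-min compound, 1-h challenge, 1-h detection, room temperature. Technique: TR-FRET with Eu-cAMP and labeled anti-cAMP, 671 nm. Replication: singlicate.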
PfGluPho inh: PfG6PD enzyme inhibitors, primary screen, biochemical, fluorescence intensity, uHTS; glucose-6-phosphate dehydrogenase-6-phosphogluconolactonase (Plasmodium falciparum 3D7); PfGluPho enzyme, NADPH resazurin-diaphorase fluorescence; inhibition, % at 20 µM; AID 504690, 2011; 350,000 tested, 0.78% active;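 active = inhibition reaching at least a set limit at 20 µM in the primary screen, cut at about 59% in these data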;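 note: 0% = DMSO wells with substrate and 100% = DMSO wells lacking glucose-6-phosphate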
B2AR ag: beta2AR agonists driving receptor internalization, primary screen, cell-based, FAP fluorogen, flow cytometry; Beta-2 adrenergic receptor (Homo sapiens), P07550; Am2.2-beta2AR cells; response, % (no concentration beside the values); 340,000 tested, 0.43% active; AID 504454, 2011;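 active = response above a set limit, near 3 SD of response in nonfluorescent compounds, cut at about 42% in these data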
PfG6PD confirm: PfG6PD inhibitors, hit retest, confirmation, biochemical, fluorescence intensity, single concentration; shares compounds with PfGluPho inh; recombinant PfGluPho, NADPH-diaphorase-resazurin fluorescence; inhibition, % at 20 µM; 2,400 tested, 34% active; AID 504753, 2011;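 active = inhibition of at least 50% at 20 µM in any single replicate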;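 note: 0% = DMSO with substrate and 100% = DMSO lacking glucose-6-phosphate substrate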
Diaphorase 10uM: diaphorase inhibitors and chemical oxidizers, confirmation, counter-screen for P. falciparum G6PD inhibitor project, biochemical, fluorescence intensity, 10 µM NADPH; shares compounds with PfGluPho inh; diaphorase-coupled resazurin reduction, NADPH 10 uM; inhibition, % at 20 µM; 820 tested, 39% active;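 active = average inhibition reaching 50% or more with the compound at 20 µM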;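 note: resorufin red fluorescence formed as diaphorase reduces resazurin using NADPH; 0% = DMSO with enzyme and 100% = DMSO without enzyme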
Diaphorase 30uM: diaphorase inhibitors and chemical oxidizers, confirmation, counter-screen for P. falciparum G6PD inhibitor project, biochemical, fluorescence intensity, 30 µM NADPH; shares compounds with PfGluPho inh; Diaphorase/resazurin coupled assay, resorufin fluorescence; inhibition, % at 20 µM; 820 tested, 29% active; AID 504863, 2011;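 active = inhibition averaging 50% or more, tested at 20 µM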;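 note: 0% = DMSO with enzyme and 100% = DMSO wells lacking diaphorase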
* hit, by the source's call; . = no result given. Compounds with a hit are over-represented: about 3% of the library has one in this group of screens.

SMILES | ABHD5 PLIN5 PPI | MC4R barr agon | MC4R antagonist | PfGluPho inh | B2AR ag | PfG6PD confirm | others
COC(=O)CCC(=O)OC1(C)C(=O)C2=CN(CCCOC(C)C)C(c3ccc(OC)cc3)=CC2=C(Br)C1=O (centres undefined) | -22 | 0 | 8 | 82* | 7 | 38
CC(=O)Nc1sc(C)c(C)c1C(=O)OCC(=O)NCc1ccccc1 | 0 | -1 | -5 | -4 | -7 | .
CNC(=O)C1CCN(S(=O)(=O)c2c(C)noc2/C=C/c2ccc(OC)cc2)CC1 | 1 | 0 | 3 | -3 | -4 | .
Cc1ccc(N(CC(=O)N/N=C/c2cccc(Br)c2)S(C)(=O)=O)cc1 | 5 | 1 | -3 | 115* | -4 | 86* | Diaphorase 10uM=79*;Diaphorase 30uM=71*
CCc1nnc(NC(=O)C(CC)c2ccccc2)s1 (centres undefined) | -7 | -3 | 6 | 0 | -4 | .
CCOC(=O)N1CCN(c2cc(NCCO)c([N+](=O)[O-])c3nonc23)CC1 | -6 | -3 | 2 | 15 | 8 | .
CCOc1cccc2cc(-c3cn4cc(C)ccc4n3)c(=O)oc12 | 0 | -1 | 3 | -1 | -6 | .
Cn1cc(-c2ccccc2C(N)=O)c(=O)c2cc(Cl)ccc21 | -4 | 0 | 9 | 13 | -4 | .
CCc1cc(-c2n[nH]c(C)c2-c2nc3ccccc3n2C)c(O)cc1O | -9 | 1 | 3 | 61* | 1 | 49* | Diaphorase 10uM=28;Diaphorase 30uM=26
NNC(=O)CNC(c1ccccc1)c1cc(Br)ccc1N (centres undefined) | 10 | 2 | -2 | 1 | 1 | .
CC(C)COc1ccc(C(=O)Nc2sc3c(c2C(=O)O)CC(C)(C)OC3)cc1 | -5 | 0 | 19 | -9 | 4 | .
Oc1ccc(Nc2nc(-c3cccnc3)cs2)cc1 | 4 | -1 | 2 | 22 | -7 | .
CNc1ccc(-c2cccc([N+](=O)[O-])c2)cn1 | -6 | 1 | 12 | . | . | .
Cc1nc(NC(=O)c2ccc(OCC(C)C)cc2)sc1Cc1ccc2c(c1)OCO2 | -4 | -3 | 10 | 5 | 4 | .
CCOc1ccc(C(=O)/C=C/c2cn(CN3CCN(C)CC3)c3ccccc23)cc1 | -5 | 8 | 10 | 62* | 1 | -21
COc1ccc(C(=O)Nc2nnc(C(F)(F)F)s2)cc1 | -4 | 1 | 10 | 118* | -4 | 96* | Diaphorase 10uM=89*;Diaphorase 30uM=62*
CCOc1ccccc1NC(=O)c1cc(=O)[nH]c2ccc(S(=O)(=O)N3CCOCC3)cc12 | -8 | -1 | -1 | -3 | -6 | .
COc1cc(/C=C2\SC(c3ccc(C)cc3)=NC2=O)ccc1O | -13 | 1 | 6 | 64* | 4 | 54* | Diaphorase 10uM=2;Diaphorase 30uM=-4
CC(=O)Oc1ccc(C(=O)Nc2cccc(C(=O)NC(C)(C)C)c2)cc1 | 1 | 0 | 5 | -7 | -4 | .
N#Cc1cc2c([nH]c1=S)CCCCCC2 | -6 | 3 | -6 | 63* | -4 | 22
COc1cc(C(=S)N2CCCC2)cc(Cl)c1OCC(=O)Nc1ccc(C)cc1C | -9 | -2 | 4 | 64* | 9 | -1
O=S(=O)(c1ccccc1)N1CCN=C1SCc1ccccc1 | -5 | -3 | 5 | 79* | 4 | 36
CSc1ccc(CNCC(O)c2ccccc2)cc1 (centres undefined) | -3 | 1 | 1 | 13 | -2 | .
C#CCN(CC=C)C(=O)c1ccc2nc(C3CCCCC3)oc2c1 | -1 | -1 | 1 | 4 | -5 | .
Cc1ccc(C)c(SCC(=O)Nc2cccc(S(=O)(=O)NC3=NCCCCC3)c2)c1 | -1 | 2 | -1 | -3 | 2 | .
SMILES | ABHD5 PLIN5 PPI | MC4R barr agon | MC4R antagonist | PfGluPho inh | B2AR ag | PfG6PD confirm | others
CCN(CC)c1ncnc2c1sc1nc(C)cc(C)c12 | -3 | -1 | -15 | 72* | -11 | 36
C=CCc1c(C)[nH]c(=S)c(C#N)c1C | 9 | -1 | 12 | 73* | 2 | 56* | Diaphorase 10uM=-13;Diaphorase 30uM=-21
O=C(NC1=C(NC2CCS(=O)(=O)C2)C(=O)c2ccccc2C1=O)c1ccccc1 (centres undefined) | -4 | -3 | -3 | 104* | 8 | 95* | Diaphorase 10uM=98*;Diaphorase 30uM=90*
COc1cccc(NC(=O)C(OC(=O)c2ccccc2NS(=O)(=O)c2cccs2)c2ccccc2)c1 (centres undefined) | -16 | -3 | 5 | 75* | 17 | 32
CCc1nc2ccc(C(=O)NCc3ccc4c(c3)OCO4)cn2c1N(C)Cc1ccc(OC)cc1 | -3 | -1 | 7 | . | . | .
COc1cccc(-c2c(C(=O)N/N=C(\C)c3cccs3)nnn2-c2nonc2N)c1 | 6 | -1 | 6 | 13 | -1 | .
O=C(O)CC(NC(=O)C12CC3CC(CC(C3)C1)C2)c1ccc(OC2CCCC2)cc1 (centres undefined) | -14 | 1 | 1 | -5 | 4 | .
COc1ccc(/C=C2\CCCCC2=O)cc1 | -8 | -1 | 8 | 0 | -2 | .
CCn1c(N)c(C(=O)NCCCOC)sc1=S | -3 | 2 | 3 | 65* | 3 | 13
Cc1noc(C(=O)Nc2sc3c(c2C#N)CCC3)c1Cl | 3 | 0 | 2 | 83* | 2 | 52* | Diaphorase 10uM=22;Diaphorase 30uM=15
O=[N+]([O-])c1cc2no[n+]([O-])c2cc1N1CCCCC1 | -12 | -1 | 21 | 129* | -15 | 111* | Diaphorase 10uM=80*;Diaphorase 30uM=58*
O=C(O)CC12CC3CC(C1)CC(n1ncc(NCc4ccccc4)c(Cl)c1=O)(C3)C2 | 5 | 2 | -2 | -7 | -2 | .
CN(C(=O)c1cccc(NC(=O)Cc2cccc(NC(=O)C3CCN(C(=O)C4CCCCC4)CC3)c2)c1)C1CCC1 | -3 | -1 | 2 | -4 | -2 | .
Cc1ccc2nc(SC(C)C(=O)NC3CCCc4ccccc43)[nH]c2c1 (centres undefined) | -9 | 0 | 5 | 76* | -2 | 44
CC1=CC(=NOC(=O)/C=C/c2ccccc2)C=C(C)C1=O | 1 | -2 | -5 | 75* | 12 | 61* | Diaphorase 10uM=28;Diaphorase 30uM=27
COc1cc(NC(=O)c2ccno2)cc(C(=O)Nc2cccc(C(F)(F)F)c2)c1 | 7 | -2 | 4 | 26 | -2 | .
